Laboratory results reported in ChEMBL document CHEMBL1137711, “Design, synthesis, structure-activity relationship and antibacterial activity series of novel imidazo fused quinolone carboxamides” (2009).
≈ marks a conversion by molar mass, not a printed value. Calls of active or inactive are those of the source. No cut-off for these calls is given here.

Assays:
Assay type in all cases: functional
[1] = system: Lysinibacillus sphaericus; assay: Antibacterial activity against Bacillus sphaericus after 24 hrs by broth dilution method
How it was run: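 Broth dilution per NCCLS 1982: test agent serially diluted across tubes 1–9 of sterile nutrient broth; 0.5 ml overnight culture added to each tube; incubated at 37 °C for 24 h, then turbidity read to give the minimum inhibitory concentration. DMSO served as negative control; ciprofloxacin run alongside.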

[2] = system: Chromobacterium violaceum; assay: Antibacterial activity against Chromobacterium violaceum after 24 hrs by broth dilution method
How it was run: (§1)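 MIC by broth dilution (NCCLS 1982) in nutrient broth, test compound serially diluted across tubes 1–9. Each tube receives 0.5 ml overnight culture. Incubation 37 °C for 24 h, then turbidity read. DMSO as negative control, ciprofloxacin as reference.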

Klebsiella aerogenes = assay: Antibacterial activity against Klebsiella aerogenes after 24 hrs by broth dilution method; how it was run: as §1
Pseudomonas aeruginosa = assay: Antibacterial activity against Pseudomonas aeruginosa after 24 hrs by broth dilution method; how it was run: as §1
Staphylococcus aureus = assay: Antibacterial activity against Staphylococcus aureus after 24 hrs by broth dilution method; how it was run: as §1
Bacillus subtilis = assay: Antibacterial activity against Bacillus subtilis after 24 hrs by broth dilution method; how it was run: as §1

Row | SMILES | MIC [1] | MIC [2] | MIC (Klebsiella aerogenes) | MIC (Pseudomonas aeruginosa) | MIC (Staphylococcus aureus) | MIC (Bacillus subtilis)
1 | CNC(=O)c1cn2c(-c3ccc(N(C)C)cc3)nc3c(NC)c(F)cc(c1=O)c32 | 25 µg/mL (≈ 63.5 µM) | 12.5 µg/mL (≈ 31.8 µM) | 25 µg/mL (≈ 63.5 µM) | 6.25 µg/mL (≈ 15.9 µM) | 12.5 µg/mL (≈ 31.8 µM) | 25 µg/mL (≈ 63.5 µM)
2 | CCn1cc(C(=O)NC)c(=O)c2cc(F)c3c(nc(C(C)C)n3C)c21 | 25 µg/mL (≈ 72.6 µM) | 12.5 µg/mL (≈ 36.3 µM) | 50 µg/mL (≈ 145 µM) | 50 µg/mL (≈ 145 µM) | 50 µg/mL (≈ 145 µM) | 12.5 µg/mL (≈ 36.3 µM)
3 | CNC(=O)c1cn2c(-c3ccc(Cl)cc3)nc3c(NC)c(F)cc(c1=O)c32 | 25 µg/mL (≈ 65 µM) | 6.25 µg/mL (≈ 16.2 µM) | inactive | 25 µg/mL (≈ 65 µM) | 25 µg/mL (≈ 65 µM) | 25 µg/mL (≈ 65 µM)
4 | CNC(=O)c1cn2c(-c3ccccc3)nc3c(NC)c(F)cc(c1=O)c32 | 25 µg/mL (≈ 71.4 µM) | 12.5 µg/mL (≈ 35.7 µM) | inactive | 12.5 µg/mL (≈ 35.7 µM) | 6.25 µg/mL (≈ 17.8 µM) | 12.5 µg/mL (≈ 35.7 µM)
5 | CCn1cc(C(=O)NC)c(=O)c2cc(F)c3c(nc(CC(C)C)n3C)c21 | inactive | 25 µg/mL (≈ 69.8 µM) | 12.5 µg/mL (≈ 34.9 µM) | 25 µg/mL (≈ 69.8 µM) | inactive | inactive
6 | CCCCCCc1nc2c3c(cc(F)c2n1C)c(=O)c(C(=O)NC)cn3CC | inactive | 25 µg/mL (≈ 64.7 µM) | 50 µg/mL (≈ 129 µM) | 50 µg/mL (≈ 129 µM) | inactive | inactive
7 | CNC(=O)c1cn2c(-c3ccc(O)cc3)nc3c(NC)c(F)cc(c1=O)c32 | 25 µg/mL (≈ 68.2 µM) | 25 µg/mL (≈ 68.2 µM) | inactive | inactive | 25 µg/mL (≈ 68.2 µM) | 12.5 µg/mL (≈ 34.1 µM)
8 | CNC(=O)c1cn2c(-c3ccc(F)cc3)nc3c(NC)c(F)cc(c1=O)c32 | 25 µg/mL (≈ 67.9 µM) | 6.25 µg/mL (≈ 17 µM) | inactive | 25 µg/mL (≈ 67.9 µM) | 25 µg/mL (≈ 67.9 µM) | 25 µg/mL (≈ 67.9 µM)
9 | CCCCCc1nc2c3c(cc(F)c2n1C)c(=O)c(C(=O)NC)cn3CC | 50 µg/mL (≈ 134 µM) | 25 µg/mL (≈ 67.1 µM) | 12.5 µg/mL (≈ 33.6 µM) | 25 µg/mL (≈ 67.1 µM) | 25 µg/mL (≈ 67.1 µM) | 25 µg/mL (≈ 67.1 µM)
10 | CNC(=O)c1cn2c(-c3ccco3)nc3c(NC)c(F)cc(c1=O)c32 | 25 µg/mL (≈ 73.5 µM) | 6.25 µg/mL (≈ 18.4 µM) | inactive | 12.5 µg/mL (≈ 36.7 µM) | 6.25 µg/mL (≈ 18.4 µM) | 6.25 µg/mL (≈ 18.4 µM)
11 | CCc1nc2c3c(cc(F)c2n1C)c(=O)c(C(=O)NC)cn3CC | inactive | inactive | inactive | inactive | inactive | inactive
12 | CNC(=O)c1cn2c(-c3ccc([N+](=O)[O-])cc3)nc3c(NC)c(F)cc(c1=O)c32 | 12.5 µg/mL (≈ 31.6 µM) | 25 µg/mL (≈ 63.2 µM) | inactive | inactive | 12.5 µg/mL (≈ 31.6 µM) | 12.5 µg/mL (≈ 31.6 µM)
13 | O=C(O)c1cn(C2CC2)c2cc(N3CCNCC3)c(F)cc2c1=O [CIPROFLOXACIN] | 0.78 µg/mL (≈ 2.35 µM) | 0.39 µg/mL (≈ 1.18 µM) | 0.78 µg/mL (≈ 2.35 µM) | 0.78 µg/mL (≈ 2.35 µM) | 0.39 µg/mL (≈ 1.18 µM) | 0.78 µg/mL (≈ 2.35 µM)
14 | CNC(=O)c1cn2c(-c3ccc(C)cc3)nc3c(NC)c(F)cc(c1=O)c32 | 12.5 µg/mL (≈ 34.3 µM) | 6.25 µg/mL (≈ 17.2 µM) | inactive | 6.25 µg/mL (≈ 17.2 µM) | 12.5 µg/mL (≈ 34.3 µM) | 25 µg/mL (≈ 68.6 µM)
15 | CNC(=O)c1cn2c(-c3ccc(OC)cc3)nc3c(NC)c(F)cc(c1=O)c32 | 12.5 µg/mL (≈ 32.9 µM) | 25 µg/mL (≈ 65.7 µM) | inactive | 6.25 µg/mL (≈ 16.4 µM) | 25 µg/mL (≈ 65.7 µM) | 12.5 µg/mL (≈ 32.9 µM)
16 | CCCCc1nc2c3c(cc(F)c2n1C)c(=O)c(C(=O)NC)cn3CC | inactive | 25 µg/mL (≈ 69.8 µM) | 25 µg/mL (≈ 69.8 µM) | 12.5 µg/mL (≈ 34.9 µM) | inactive | inactive
17 | CCCc1nc2c3c(cc(F)c2n1C)c(=O)c(C(=O)NC)cn3CC | 50 µg/mL (≈ 145 µM) | 25 µg/mL (≈ 72.6 µM) | 12.5 µg/mL (≈ 36.3 µM) | 25 µg/mL (≈ 72.6 µM) | 25 µg/mL (≈ 72.6 µM) | 12.5 µg/mL (≈ 36.3 µM)
